Results gathered from unrelated publications.
Read-out: cell growth or viability

O=C1CCC(N2C(=O)c3cccc4c(Cc5cnn(C6CCN(C(=O)C7(O)CC7)CC6)c5)ccc2c34)C(=O)N1 (centres unmarked) — IC50 (NCI-H929): 9e-05 µM
CCNC(=O)Nc1nc2cc(-c3ccc4ncn(Cc5ccccc5)c(=O)c4c3)ccc2s1 — IC50 (PC-9; MTT; 72 h): > 20 µM
O=C1CCC(N2Cc3c(OCc4ccc(CN5CCNCC5)cc4)cccc3C2=O)C(=O)N1 (centres unmarked) — IC50 (NCI-H929): 0.0204 µM
Cc1cc(C)cc(NC(=O)Nc2nc3cc(-c4ccc5ncn(Cc6ccccc6)c(=O)c5c4)ccc3s2)c1 — IC50 (PC-9; MTT; 72 h): > 20 µM
O=C(NO)c1ccc(Cn2cnc3c(Nc4ccc(F)c(Cl)c4)ncnc32)cc1 — IC50 (Raji; MTT; 72 h): 0.87 µM
CCCc1cc2cc(-n3nc(C)c4c3CC(C)(C)CC4=O)cc(N3CCC(O)CC3)c2c(=O)[nH]1 — IC50 (SK-OV-3; MTS): 2.98 µM
O=C(Nc1cccc(F)c1)Nc1nc2cc(-c3ccc4ncn(Cc5ccccc5)c(=O)c4c3)ccc2s1 — IC50 (PC-9; MTT; 72 h): > 20 µM
Cc1nc(Nc2ncc(C(=O)Nc3c(C)cccc3Cl)s2)cc(N2CC[C@H](O)C2)n1 — IC50 (JVM13; ATP luminescence; 72 h): > 10 µM
COc1cccc(NC(=O)Nc2nc3cc(-c4ccc5ncn(CC(=O)N6CCOCC6)c(=O)c5c4)ccc3s2)c1 — IC50 (PC-9; MTT; 72 h): > 20 µM
COc1cc(C2C3=C(Nc4nc(SC)[nH]c(=O)c42)c2ccccc2C3=O)ccc1O (centres unmarked) — IC50 (SK-OV-3; MTT; 72 h): > 1000 µM
CC(C)(O)C(=O)N1CCC(n2cc(Cc3ccc4c5c(cccc35)C(=O)N4C3CCC(=O)NC3=O)cn2)CC1 (centres unmarked) — IC50 (NCI-H929): 0.00019 µM
Nc1ccccc1NC(=O)c1ccc(Cn2cnc3c(Nc4ccc(Cl)cc4)ncnc32)cc1 — IC50 (Raji; MTT; 72 h): 0.11 µM
Cc1ccc(NC(=O)Nc2nc3cc(-c4ccc5ncn(Cc6ccccc6)c(=O)c5c4)ccc3s2)cc1 — IC50 (PC-9; MTT; 72 h): > 20 µM
CN1CCC(NC2CCc3[nH]c4c(C(N)=O)ccc(-c5ccccc5Cl)c4c3C2)CC1 (centres unmarked) — IC50 (DOHH-2; 96 h): 0.0247 µM
CCCC(=O)Nc1nc2cc(-c3ccc4ncn(Cc5ccccc5)c(=O)c4c3)ccc2s1 — IC50 (PC-9; MTT; 72 h): > 20 µM
O=C1C(=Nc2ccc(Cl)cc2Br)c2ccccc2N1Cc1ccc(Br)cc1 — IC50 (HCT-116; MTT; 48 h): 0.6 µM
Nc1cccc2c1CN(C1CCC(=O)NC1=O)C2=O (centres unmarked) — IC50 (NCI-H929): > 0.05 µM
COc1ccc(Nc2ncnc3c2ncn3Cc2ccc(C(=O)NO)cc2)cc1 — IC50 (Raji; MTT; 72 h): 0.43 µM
O=C1CCC(N2C(=O)c3cccc4c(Cc5cnn(C6CCNCC6)c5)ccc2c34)C(=O)N1 (centres unmarked) — IC50 (NCI-H929): 0.00016 µM
O=C(NO)c1ccc(Cn2cnc3c(Nc4ccc(Cl)cc4)ncnc32)cc1 — IC50 (Raji; MTT; 72 h): 0.36 µM
COc1cc(C2C3=C(COC3=O)N(CCO)c3cc4c(cc32)CCC4)cc(OC)c1OC (centres unmarked) — IC50 (EMT6; ATP luminescence; 48 h): 0.18 µM
CN(C)CCn1cnc2ccc(-c3ccc4sc(NC(=O)Nc5ccc(F)cc5)nc4c3)cc2c1=O — IC50 (PC-9; MTT; 72 h): 4.87 µM
Cc1cccc(N=C2C(=O)N(Cc3ccccc3)c3ccccc32)c1 — IC50 (HCT-116; MTT; 48 h): 2.72 µM
